Calls of active or inactive are those of the source. The calls are words filed in the database; no cut-off is given here.
What was measured:
L1210 [1] = assay: Antitumor activity against mouse L1210 cells allografted in BDF1 mouse assessed as increase in life span at 200 mg/kg, ip administered as single dose 24 hrs post-implantation measured up to 30 days relative to control; type: functional; conditions: route intraperitoneal
Method in brief: (§1)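 BDF1 mice inoculated ip with 1-2 × 10⁵ L1210 cells; 24 h later a single ip dose given as solution or suspension in aqueous 0.9% NaCl, 0.4% polysorbate 80, 0.5% low-viscosity sodium carboxymethylcellulose, 0.9% benzyl alcohol. Mice held on normal diet for 30 days. Groups of eight to ten animals; percent increase in life span versus untreated infected controls, with 30-day survivors counted.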

Mus musculus [2] = assay: Toxicity in BDF1 mouse allografted with mouse L1210 cells assessed as reduction in average life span at 500 mg/kg, ip administered as single dose 24 hrs post-implantation measured up to 30 days relative to control; type: organism-based; design: dose 500 mg/kg, route intraperitoneal; conditions: in vivo
Method in brief: (§2)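 BDF1 mice were inoculated ip with 1-2 × 10⁵ L1210 cells. After 24 h, one ip dose was given as a solution or suspension in aqueous 0.9% NaCl, 0.4% polysorbate 80, 0.5% low-viscosity Na carboxymethylcellulose and 0.9% benzyl alcohol. Mice were followed for 30 days, with 8-10 per group. The read-out is % increase in life span versus infected controls, plus the count of 30-day survivors.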

Mus musculus [3] = assay: Toxicity in BDF1 mouse allografted with mouse L1210 cells assessed as reduction in average life span at 1000 mg/kg, ip administered as single dose 24 hrs post-implantation measured up to 30 days relative to control; type: organism-based; design: dose 1000 mg/kg, route intraperitoneal; conditions: in vivo; method in brief: as §2
Mus musculus [4] = assay: Toxicity in BDF1 mouse allografted with mouse L1210 cells assessed as reduction in survival at 500 mg/kg, ip administered as single dose 24 hrs post-implantation measured up to 30 days relative to control; type: organism-based; design: dose 500 mg/kg, route intraperitoneal; conditions: in vivo; method in brief: as §1
Mus musculus [5] = assay: Toxicity in BDF1 mouse allografted with mouse L1210 cells assessed as reduction in survival at 1000 mg/kg, ip administered as single dose 24 hrs post-implantation measured up to 30 days relative to control; type: organism-based; design: dose 1000 mg/kg, route intraperitoneal; conditions: in vivo; method in brief: as §1
HeLa = assay: Cytotoxicity against human HeLa cells after 48 hrs by Coulter counting analysis; type: functional; conditions: read-out: ED50 (the source's name)
Method in brief: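 HeLa cells (10⁵) were grown for 2 days at 37° in MEM with 10% bovine serum. The medium was then replaced with fresh medium containing serial compound dilutions. After 48 h, cells were dispersed with 0.02% trypsin and 0.04% versene and counted on a Coulter counter. The result is expressed as ED50 in μg/ml.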

Vaccinia virus = assay: Antiviral activity against Vaccinia virus IHD infected in African green monkey BGM cells after 6 days by plaque reduction assay; type: functional; conditions: Orthopoxvirus vaccinia, 144 h, read-out: ED50 (the source's name)
Herpesviridae sp. = assay: Antiviral activity against Herpes simplex virus HF infected in African green monkey BGM cells after 6 days by plaque reduction assay; type: functional; conditions: 144 h, read-out: ED50 (the source's name)
Method in brief: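 Quantitative plaque reduction assay. Confluent BGM monolayers were infected with 100-200 pfu of HSV (HF strain) and overlaid with 1.25% agar in MEM with 2.0% bovine serum containing graded compound concentrations. A second overlay with neutral red (1:20000) was added on day 4, and plaques were counted on day 6. ED50, the μM concentration giving 50% plaque reduction, was taken from a probability plot of % inhibition against concentration.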

L1210 [6] = assay: Antitumor activity against mouse L1210 cells allografted in BDF1 mouse assessed as increase in life span at 1000 mg/kg, ip administered as single dose 24 hrs post-implantation measured up to 30 days relative to control; type: functional; conditions: route intraperitoneal; method in brief: as §1
Mus musculus [7] = assay: Toxicity in BDF1 mouse allografted with mouse L1210 cells assessed as reduction in average life span at 200 mg/kg, ip administered as single dose 24 hrs post-implantation measured up to 30 days relative to control; type: organism-based; design: dose 200 mg/kg, route intraperitoneal; conditions: in vivo; method in brief: as §2
Mus musculus [8] = assay: Toxicity in BDF1 mouse allografted with mouse L1210 cells assessed as reduction in survival at 200 mg/kg, ip administered as single dose 24 hrs post-implantation measured up to 30 days relative to control; type: organism-based; design: dose 200 mg/kg, route intraperitoneal; conditions: in vivo; method in brief: as §1
[9] = Half life in human; type: ADME, organism-based; conditions: in vivo
L1210 [10] = assay: Antitumor activity against mouse L1210 cells allografted in BDF1 mouse assessed as survival at 200 mg/kg, ip administered as single dose 24 hrs post-implantation after 30 days; type: functional, organism-based; design: dose 200 mg/kg; method in brief: as §2
L1210 [11] = assay: Antitumor activity against mouse L1210 cells allografted in BDF1 mouse assessed as survival at 1000 mg/kg, ip administered as single dose 24 hrs post-implantation after 30 days; type: functional, organism-based; design: dose 1000 mg/kg; method in brief: as §2
[12] = system: unidentified influenza virus; assay: Antiviral activity against Influenza virus […] infected in monkey LLC-MK2 cells after 5 days by pulp disk diffusion assay; type: functional, organism-based
Method in brief: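 Pulp disk diffusion screen: LLCMK2 cells infected with 200 pfu influenza Ao/WSN in presence of trypsin; filter paper disk loaded with 50 μg compound; antiviral activity read as diameter of plaque-inhibition zone on day 5.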

L1210 [13] = assay: Antitumor activity against mouse L1210 cells allografted in BDF1 mouse assessed as survival at 500 mg/kg, ip administered as single dose 24 hrs post-implantation after 30 days; type: functional, organism-based; design: dose 500 mg/kg; method in brief: as §2
L1210 [14] = assay: Antitumor activity against mouse L1210 cells allografted in BDF1 mouse assessed as increase in life span at 2000 mg/kg, ip administered as single dose 24 hrs post-implantation measured up to 30 days relative to control; type: functional; conditions: route intraperitoneal; method in brief: as §1
Mus musculus [15] = assay: Toxicity in BDF1 mouse allografted with mouse L1210 cells at 3000 mg/kg, ip; type: organism-based; design: dose 3000 mg/kg, route intraperitoneal; conditions: in vivo; method in brief: as §2
BGM = assay: Antiviral activity against Poliovirus type 1 Mahoney infected in African green monkey BGM cells after 5 days by pulp disk diffusion assay; type: functional, cell-based; conditions: Human poliovirus 1 Mahoney
Method in brief: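 Pulp disk diffusion screen: BGM African green monkey kidney cells infected with 200 pfu Mahoney type I poliovirus; filter paper disk loaded with 50 μg compound; antiviral activity read as diameter of plaque-inhibition zone on day 5.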

Measles morbillivirus = assay: Antiviral activity against Measles virus infected in African green monkey BGM cells after 5 days by pulp disk diffusion assay; type: functional, organism-based
Method in brief: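 Preliminary pulp disk diffusion screen. BGM cells were infected with 200 pfu of measles virus. A filter paper disk impregnated with 50 μg of compound was applied. Activity was scored as the diameter of the zone of plaque inhibition on day 5.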

L1210 [16] = assay: Antitumor activity against mouse L1210 cells allografted in BDF1 mouse assessed as increase in life span at 500 mg/kg, sc administered 10 days prior to infection relative to control; type: functional; conditions: route subcutaneous
Method in brief: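 Single subcutaneous dose given 10 days before infection of mice with L1210 cells; activity expressed as percent increase in life span relative to untreated controls.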

| SMILES | ILS at 200 mg/kg (L1210 [1]) [%] | EC50 (HeLa) [µg/mL] | EC50 (Vaccinia virus) [µM] | EC50 (Herpesviridae sp.) [µM] | ILS at 1000 mg/kg (L1210 [6]) [%] | Activity (L1210 [10]) | Activity (L1210 [11]) | other results |
| --- | --- | --- | --- | --- | --- | --- | --- | --- |
| CCCCCCCC(=O)O[C@H]1[C@@H]2Oc3nc(=N)ccn3[C@@H]2O[C@@H]1CO.Cl | 34 | 0.1 | 0.19 | 0.72 |  |  |  | ILS (Mus musculus [2]): -93%; ILS (Mus musculus [3]): -100%; Activity (Mus musculus [4]): Toxic; Activity (Mus musculus [5]): Toxic |
| CCCCCCCCCCCCCCCCCCCCCC(=O)O[C@H]1[C@@H]2Oc3nc(=N)ccn3[C@@H]2O[C@@H]1CO.Cl | > 169 | 0.38 | 18.5 | > 30 | > 240 |  |  |  |
| CCCCCCC/C=C/C(=O)O[C@H]1[C@@H]2Oc3nc(=N)ccn3[C@@H]2O[C@@H]1CO.Cl |  | 0.06 | 0.15 | 0.21 |  |  |  | ILS (Mus musculus [7]): -83%; Activity (Mus musculus [8]): Toxic |
| Nc1ccn([C@@H]2O[C@H](CO)[C@@H](O)[C@@H]2O)c(=O)n1 [CYTARABINE] |  |  |  |  |  |  |  | half-life [9]: 12 min |
| CCCCCCCCCCCCCCCCCC(=O)O[C@H]1[C@@H]2Oc3nc(=N)ccn3[C@@H]2O[C@@H]1CO.Cl | 115 | 0.22 | 1.6 | 5.45 | > 257 | inactive | Active |  |
| CC(=O)O[C@H]1[C@@H]2Oc3nc(=N)ccn3[C@@H]2O[C@@H]1CO.Cl | 37 | 0.18 | 0.73 | 2.25 | 87 | inactive | inactive |  |
| CCCCCCCCCCCCCCCC(=O)O[C@H]1[C@@H]2Oc3nc(=N)ccn3[C@@H]2O[C@@H]1CO.Cl | > 191 | 0.2 | 1.2 | 5.5 |  |  |  | ILS (Mus musculus [3]): -20%; Activity (Mus musculus [5]): Toxic |
| CCCCCCCCCCCCCCCCCCCC(=O)O[C@H]1[C@@H]2Oc3nc(=N)ccn3[C@@H]2O[C@@H]1CO.Cl | > 281 | 0.22 | > 30 | > 30 | > 266 |  | Active |  |
| Cl.N=c1ccn2c(n1)O[C@H]1[C@H](O)[C@@H](CO)O[C@H]12 [ANCITABINE HYDROCHLORIDE] | 25 | 0.05 | 0.41 | 0.7 | 89 | inactive | inactive | Activity [12]: inactive; Activity (L1210 [13]): inactive; ILS at 2000 mg/kg (L1210 [14]): > 151%; Activity (Mus musculus [15]): Toxic; Activity (BGM): inactive; Activity (Measles morbillivirus): inactive |
| CCCCCCCCCCCCCC(=O)O[C@H]1[C@@H]2Oc3nc(=N)ccn3[C@@H]2O[C@@H]1CO.Cl | 100 | 0.2 | 0.34 | 1.35 | > 280 | inactive | Active | ILS at 500 mg/kg (L1210 [16]): 64% |
| CCCC(=O)O[C@H]1[C@@H]2Oc3nc(=N)ccn3[C@@H]2O[C@@H]1CO.Cl | 30 | 0.12 | 0.59 | 2.05 |  | inactive |  |  |
